Source: ChEMBL document CHEMBL1255169, “Synthesis, structure-affinity relationships, and radiolabeling of selective high-affinity 5-HT4 receptor ligands as prospective imaging probes for positron emission tomography” (J Med Chem, 2010)

Key:
[1] = molecular target: 5-hydroxytryptamine receptor 7 (Homo sapiens, UniProt P34969); experiment: Binding affinity to human 5-HT7 receptor
[2] = molecular target: Beta-3 adrenergic receptor (Rattus norvegicus, UniProt P26255); experiment: Binding affinity to rat adrenergic beta3 receptor
[3] = molecular target: Muscarinic acetylcholine receptor M5 (Homo sapiens, UniProt P08912); experiment: Binding affinity to human muscarinic M5 receptor
[4] = molecular target: 5-hydroxytryptamine receptor 1D (Homo sapiens, UniProt P28221); experiment: Binding affinity to human 5-HT1D receptor
[5] = molecular target: D(1B) dopamine receptor (Homo sapiens, UniProt P21918); experiment: Binding affinity to human dopamine D5 receptor
[6] = molecular target: Histamine H3 receptor (Cavia porcellus, UniProt Q9JI35); experiment: Binding affinity to guinea pig histamine H3 receptor
[7] = molecular target: Kappa-type opioid receptor (Homo sapiens, UniProt P41145); experiment: Binding affinity to human kappa opioid receptor
[8] = molecular target: Sodium-dependent dopamine transporter (Homo sapiens, UniProt Q01959); experiment: Binding affinity to human DAT
[9] = molecular target: D(3) dopamine receptor (Rattus norvegicus, UniProt P19020); experiment: Binding affinity to rat dopamine D3 receptor
[10] = molecular target: Alpha-1D adrenergic receptor (Homo sapiens, UniProt P25100); experiment: Binding affinity to human adrenergic Alpha-1D receptor
[11] = Binding affinity to BZP receptor in rat brain; format: tissue-based
[12] = molecular target: 5-hydroxytryptamine receptor 4 (Cavia porcellus, UniProt O70528); experiment: Displacement of [3H]GR113808 from 5HT4 receptor in guinea pig striatal membranes; format: cell membranes, Striatum, Membrane
[13] = molecular target: Beta-1 adrenergic receptor (Rattus norvegicus, UniProt P18090); experiment: Binding affinity to rat adrenergic beta-1 receptor
[14] = molecular target: 5-hydroxytryptamine receptor 6 (Homo sapiens, UniProt P50406); experiment: Binding affinity to human 5-HT6 receptor
[15] = molecular target: Sigma non-opioid intracellular receptor 1 (Rattus norvegicus, UniProt Q9R0C9); experiment: Binding affinity to rat sigma 1 receptor
[16] = molecular target: GABA-A receptor; agonist GABA site; experiment: Binding affinity to human GABAA receptor; format: protein-complex assay
[17] = molecular target: Muscarinic acetylcholine receptor M1 (Homo sapiens, UniProt P11229); experiment: Binding affinity to human muscarinic M1 receptor
[18] = molecular target: T1, Alpha-2B adrenergic receptor (Homo sapiens, UniProt P18089); experiment: Binding affinity to human adrenergic alpha2B receptor
T1 sequence (P18089 whole entry): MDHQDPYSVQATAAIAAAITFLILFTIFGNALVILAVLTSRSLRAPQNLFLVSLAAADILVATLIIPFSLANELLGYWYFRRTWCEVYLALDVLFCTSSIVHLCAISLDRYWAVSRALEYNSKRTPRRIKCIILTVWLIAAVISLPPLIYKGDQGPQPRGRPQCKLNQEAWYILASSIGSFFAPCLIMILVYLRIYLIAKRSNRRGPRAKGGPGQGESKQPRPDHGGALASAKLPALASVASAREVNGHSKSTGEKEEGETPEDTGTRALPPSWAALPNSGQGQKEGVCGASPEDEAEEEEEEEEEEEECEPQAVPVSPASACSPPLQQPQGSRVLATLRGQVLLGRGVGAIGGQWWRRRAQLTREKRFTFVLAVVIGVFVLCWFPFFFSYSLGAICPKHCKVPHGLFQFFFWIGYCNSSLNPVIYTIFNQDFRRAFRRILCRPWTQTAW
Outline: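 Radioligand binding run by the NIMH Psychoactive Drug Screening Program as part of a broad receptor and binding-site panel, which included α1A, α1B, α1D and α2A–C subtypes. Affinity is expressed as Ki.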

[19] = Binding affinity to rat sigma 2 receptor
[20] = molecular target: 5-hydroxytryptamine receptor 2B (Homo sapiens, UniProt P41595); experiment: Binding affinity to human 5-HT2B receptor
[21] = molecular target: Muscarinic acetylcholine receptor M3 (Homo sapiens, UniProt P20309); experiment: Binding affinity to human muscarinic M3 receptor
[22] = molecular target: Delta-type opioid receptor (Homo sapiens, UniProt P41143); experiment: Binding affinity to human delta opioid receptor
[23] = molecular target: T2, Alpha-1B adrenergic receptor (Homo sapiens, UniProt P35368); experiment: Binding affinity to human adrenergic Alpha-1B receptor
T2 sequence (P35368 whole entry): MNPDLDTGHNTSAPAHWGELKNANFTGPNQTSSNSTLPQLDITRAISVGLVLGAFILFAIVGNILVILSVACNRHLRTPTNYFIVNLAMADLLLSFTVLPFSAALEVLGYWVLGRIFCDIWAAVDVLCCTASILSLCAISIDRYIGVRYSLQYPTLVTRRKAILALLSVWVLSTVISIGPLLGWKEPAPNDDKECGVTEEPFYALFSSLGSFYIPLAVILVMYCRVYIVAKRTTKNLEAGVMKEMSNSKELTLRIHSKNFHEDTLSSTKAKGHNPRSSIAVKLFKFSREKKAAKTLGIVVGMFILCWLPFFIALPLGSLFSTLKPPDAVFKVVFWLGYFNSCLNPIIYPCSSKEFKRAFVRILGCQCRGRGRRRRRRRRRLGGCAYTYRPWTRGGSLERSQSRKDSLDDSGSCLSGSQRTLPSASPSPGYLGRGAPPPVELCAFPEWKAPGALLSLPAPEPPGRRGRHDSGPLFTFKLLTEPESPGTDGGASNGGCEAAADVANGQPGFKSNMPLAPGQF

[24] = molecular target: 5-hydroxytryptamine receptor 1A (Homo sapiens, UniProt P08908); experiment: Binding affinity to human 5-HT1A receptor
[25] = molecular target: 5-hydroxytryptamine receptor 1B (Homo sapiens, UniProt P28222); experiment: Binding affinity to human 5-HT1B receptor
[26] = molecular target: T3, 5-hydroxytryptamine receptor 2C (Homo sapiens, UniProt P28335); experiment: Binding affinity to human 5-HT2C receptor
T3 sequence (P28335 whole entry): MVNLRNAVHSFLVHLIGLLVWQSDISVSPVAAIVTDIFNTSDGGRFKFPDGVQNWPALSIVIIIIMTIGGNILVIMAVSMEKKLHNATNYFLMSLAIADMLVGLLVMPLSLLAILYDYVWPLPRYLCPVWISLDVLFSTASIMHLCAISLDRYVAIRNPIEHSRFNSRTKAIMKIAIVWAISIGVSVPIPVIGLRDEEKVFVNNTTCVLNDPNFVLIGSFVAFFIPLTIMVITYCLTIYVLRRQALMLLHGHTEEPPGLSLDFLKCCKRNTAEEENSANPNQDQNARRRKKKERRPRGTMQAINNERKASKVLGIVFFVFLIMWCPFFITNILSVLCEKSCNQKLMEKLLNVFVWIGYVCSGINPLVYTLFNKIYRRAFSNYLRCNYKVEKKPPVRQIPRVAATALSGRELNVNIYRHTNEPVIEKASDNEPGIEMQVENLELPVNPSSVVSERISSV

[27] = molecular target: Histamine H2 receptor (Cavia porcellus, UniProt P47747); experiment: Binding affinity to guinea pig histamine H2 receptor
Sequence of Histamine H2 receptor (P47747 whole entry): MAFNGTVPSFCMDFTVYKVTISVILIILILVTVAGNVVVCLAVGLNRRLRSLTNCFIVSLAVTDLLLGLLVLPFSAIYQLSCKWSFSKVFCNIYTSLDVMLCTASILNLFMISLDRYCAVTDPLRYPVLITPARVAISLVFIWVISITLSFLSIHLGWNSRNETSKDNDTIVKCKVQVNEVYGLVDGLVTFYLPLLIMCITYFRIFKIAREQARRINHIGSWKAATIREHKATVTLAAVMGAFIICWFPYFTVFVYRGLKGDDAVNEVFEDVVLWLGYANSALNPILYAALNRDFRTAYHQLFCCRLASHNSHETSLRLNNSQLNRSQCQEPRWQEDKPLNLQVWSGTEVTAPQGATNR

Sequence of Histamine H3 receptor (Q9JI35 whole entry): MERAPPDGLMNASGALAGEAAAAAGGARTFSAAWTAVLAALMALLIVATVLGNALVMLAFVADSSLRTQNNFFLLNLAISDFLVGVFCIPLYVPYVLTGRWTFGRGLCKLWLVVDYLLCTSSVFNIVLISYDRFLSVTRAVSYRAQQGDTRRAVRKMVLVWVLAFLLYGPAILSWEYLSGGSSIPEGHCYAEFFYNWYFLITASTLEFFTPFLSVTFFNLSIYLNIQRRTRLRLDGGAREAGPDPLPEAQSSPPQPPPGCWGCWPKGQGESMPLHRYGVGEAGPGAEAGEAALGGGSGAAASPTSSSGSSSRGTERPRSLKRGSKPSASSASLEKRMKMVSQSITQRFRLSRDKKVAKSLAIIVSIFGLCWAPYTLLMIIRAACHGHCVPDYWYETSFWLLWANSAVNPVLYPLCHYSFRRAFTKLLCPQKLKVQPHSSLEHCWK
Sequence of D(3) dopamine receptor (P19020 whole entry): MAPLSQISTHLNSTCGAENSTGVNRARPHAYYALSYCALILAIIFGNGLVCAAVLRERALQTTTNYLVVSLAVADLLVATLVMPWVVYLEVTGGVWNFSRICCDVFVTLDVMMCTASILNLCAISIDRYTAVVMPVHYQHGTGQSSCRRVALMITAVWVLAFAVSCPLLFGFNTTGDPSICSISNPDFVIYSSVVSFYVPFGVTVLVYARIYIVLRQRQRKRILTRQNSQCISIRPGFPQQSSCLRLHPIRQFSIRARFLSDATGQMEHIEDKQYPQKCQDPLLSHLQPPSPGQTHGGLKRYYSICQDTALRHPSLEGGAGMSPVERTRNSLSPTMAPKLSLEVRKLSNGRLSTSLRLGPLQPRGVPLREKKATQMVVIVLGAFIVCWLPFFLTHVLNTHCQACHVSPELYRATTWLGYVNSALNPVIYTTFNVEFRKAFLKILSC
Sequence of D(1B) dopamine receptor (P21918 whole entry): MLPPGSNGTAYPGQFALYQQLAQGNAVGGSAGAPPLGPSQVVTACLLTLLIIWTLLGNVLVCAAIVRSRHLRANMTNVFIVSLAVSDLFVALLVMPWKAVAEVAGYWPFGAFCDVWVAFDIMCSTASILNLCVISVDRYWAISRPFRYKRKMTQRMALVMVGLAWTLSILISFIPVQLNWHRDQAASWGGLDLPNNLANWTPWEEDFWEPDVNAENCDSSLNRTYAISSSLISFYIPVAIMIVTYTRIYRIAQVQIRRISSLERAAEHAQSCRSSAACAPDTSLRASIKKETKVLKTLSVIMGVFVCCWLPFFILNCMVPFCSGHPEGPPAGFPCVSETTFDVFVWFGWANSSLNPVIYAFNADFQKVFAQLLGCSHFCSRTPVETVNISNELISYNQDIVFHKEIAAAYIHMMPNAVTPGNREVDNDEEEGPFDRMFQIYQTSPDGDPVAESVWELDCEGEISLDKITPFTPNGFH
Sequence of 5-hydroxytryptamine receptor 2B (P41595 whole entry): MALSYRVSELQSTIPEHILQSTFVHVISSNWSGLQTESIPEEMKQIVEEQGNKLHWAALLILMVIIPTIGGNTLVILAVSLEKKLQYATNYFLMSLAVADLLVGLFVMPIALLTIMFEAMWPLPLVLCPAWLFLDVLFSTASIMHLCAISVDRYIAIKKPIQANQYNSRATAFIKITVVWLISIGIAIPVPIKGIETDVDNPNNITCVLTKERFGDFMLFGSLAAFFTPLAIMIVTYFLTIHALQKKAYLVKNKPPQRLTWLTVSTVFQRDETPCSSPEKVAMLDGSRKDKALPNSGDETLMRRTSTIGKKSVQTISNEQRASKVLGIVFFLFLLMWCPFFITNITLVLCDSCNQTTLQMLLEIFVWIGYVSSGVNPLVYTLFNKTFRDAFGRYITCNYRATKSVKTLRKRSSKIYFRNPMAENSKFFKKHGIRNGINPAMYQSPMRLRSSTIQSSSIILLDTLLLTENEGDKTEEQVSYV
Sequence of Beta-1 adrenergic receptor (P18090 whole entry): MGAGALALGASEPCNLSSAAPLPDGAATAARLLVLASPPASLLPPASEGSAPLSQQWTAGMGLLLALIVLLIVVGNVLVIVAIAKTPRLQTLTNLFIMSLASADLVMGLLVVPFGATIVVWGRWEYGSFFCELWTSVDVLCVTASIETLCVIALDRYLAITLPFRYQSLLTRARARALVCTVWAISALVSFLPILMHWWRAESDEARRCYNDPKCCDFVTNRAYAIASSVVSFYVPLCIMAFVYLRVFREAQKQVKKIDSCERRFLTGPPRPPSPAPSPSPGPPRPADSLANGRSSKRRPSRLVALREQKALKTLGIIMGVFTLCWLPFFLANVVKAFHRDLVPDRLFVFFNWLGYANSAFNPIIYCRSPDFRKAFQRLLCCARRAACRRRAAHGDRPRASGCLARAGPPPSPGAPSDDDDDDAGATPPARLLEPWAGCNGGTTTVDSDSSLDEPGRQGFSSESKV
Sequence of 5-hydroxytryptamine receptor 7 (P34969 whole entry): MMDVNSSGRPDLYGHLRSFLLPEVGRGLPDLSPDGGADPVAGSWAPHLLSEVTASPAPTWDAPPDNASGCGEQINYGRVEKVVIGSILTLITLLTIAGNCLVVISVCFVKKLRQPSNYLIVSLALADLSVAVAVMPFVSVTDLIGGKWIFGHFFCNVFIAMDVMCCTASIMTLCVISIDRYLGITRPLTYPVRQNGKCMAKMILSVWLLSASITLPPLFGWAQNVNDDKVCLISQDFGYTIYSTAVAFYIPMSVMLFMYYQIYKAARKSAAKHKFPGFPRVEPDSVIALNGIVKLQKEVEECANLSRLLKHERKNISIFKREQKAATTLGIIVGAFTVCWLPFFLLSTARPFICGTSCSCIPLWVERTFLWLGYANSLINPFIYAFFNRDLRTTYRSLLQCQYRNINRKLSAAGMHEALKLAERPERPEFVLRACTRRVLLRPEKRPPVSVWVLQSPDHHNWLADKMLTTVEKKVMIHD
Sequence of 5-hydroxytryptamine receptor 6 (P50406 whole entry): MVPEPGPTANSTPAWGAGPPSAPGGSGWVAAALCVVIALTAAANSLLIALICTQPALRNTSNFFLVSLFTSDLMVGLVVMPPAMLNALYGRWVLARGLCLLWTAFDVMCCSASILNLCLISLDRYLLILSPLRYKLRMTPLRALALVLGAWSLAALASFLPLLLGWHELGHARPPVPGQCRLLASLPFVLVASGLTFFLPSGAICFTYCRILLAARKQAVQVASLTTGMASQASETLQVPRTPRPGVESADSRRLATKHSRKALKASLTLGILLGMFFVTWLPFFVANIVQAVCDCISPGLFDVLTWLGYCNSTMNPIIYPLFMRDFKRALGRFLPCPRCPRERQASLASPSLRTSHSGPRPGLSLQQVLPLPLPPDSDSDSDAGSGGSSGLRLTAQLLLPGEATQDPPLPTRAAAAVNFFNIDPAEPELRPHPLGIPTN
Sequence of Kappa-type opioid receptor (P41145 whole entry): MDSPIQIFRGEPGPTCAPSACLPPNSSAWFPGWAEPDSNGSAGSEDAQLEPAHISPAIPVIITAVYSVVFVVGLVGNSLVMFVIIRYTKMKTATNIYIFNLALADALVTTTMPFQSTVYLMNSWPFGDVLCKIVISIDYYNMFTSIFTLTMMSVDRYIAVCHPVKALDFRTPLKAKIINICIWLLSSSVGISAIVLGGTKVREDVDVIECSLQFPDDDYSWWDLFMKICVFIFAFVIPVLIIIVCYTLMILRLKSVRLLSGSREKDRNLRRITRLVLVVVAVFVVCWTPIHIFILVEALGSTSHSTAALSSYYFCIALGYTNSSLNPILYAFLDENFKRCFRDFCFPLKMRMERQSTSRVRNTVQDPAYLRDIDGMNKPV
Sequence of Beta-3 adrenergic receptor (P26255 whole entry): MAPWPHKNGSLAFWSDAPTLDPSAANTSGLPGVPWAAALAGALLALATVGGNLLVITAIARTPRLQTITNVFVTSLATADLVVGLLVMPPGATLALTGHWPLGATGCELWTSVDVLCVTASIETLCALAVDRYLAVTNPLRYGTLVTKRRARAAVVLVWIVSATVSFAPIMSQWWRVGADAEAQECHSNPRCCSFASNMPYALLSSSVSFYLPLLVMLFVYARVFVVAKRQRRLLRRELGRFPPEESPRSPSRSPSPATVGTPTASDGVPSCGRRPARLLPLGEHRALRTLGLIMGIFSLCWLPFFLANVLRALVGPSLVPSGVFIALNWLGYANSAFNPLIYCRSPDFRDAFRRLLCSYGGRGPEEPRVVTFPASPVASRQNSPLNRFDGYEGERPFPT
Sequence of Muscarinic acetylcholine receptor M5 (P08912 whole entry): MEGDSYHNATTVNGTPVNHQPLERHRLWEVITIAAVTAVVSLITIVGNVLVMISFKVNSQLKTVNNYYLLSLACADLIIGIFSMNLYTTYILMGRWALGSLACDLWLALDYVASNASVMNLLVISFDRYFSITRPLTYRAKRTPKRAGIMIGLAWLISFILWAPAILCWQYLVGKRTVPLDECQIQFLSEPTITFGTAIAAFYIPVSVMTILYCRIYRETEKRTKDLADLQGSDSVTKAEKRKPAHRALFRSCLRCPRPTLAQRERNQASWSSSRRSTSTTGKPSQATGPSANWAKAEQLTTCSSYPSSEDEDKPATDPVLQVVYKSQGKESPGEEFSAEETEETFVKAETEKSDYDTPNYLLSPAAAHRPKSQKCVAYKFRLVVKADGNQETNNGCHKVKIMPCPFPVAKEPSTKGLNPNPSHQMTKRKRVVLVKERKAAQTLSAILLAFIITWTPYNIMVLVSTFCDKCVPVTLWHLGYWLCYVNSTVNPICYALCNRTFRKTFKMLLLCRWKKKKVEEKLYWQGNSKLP

| Compound | Ki [1] | Ki [2] | Ki [3] | Ki [4] | Ki [5] | Ki [6] | Ki [7] | Ki [8] | Ki [9] | Ki [10] | Ki [11] | Ki [12] | Ki [13] | Ki [14] | Ki [15] | Ki [16] | Ki [17] | Ki [18] | Ki [19] | Ki [20] | also measured |
| --- | --- | --- | --- | --- | --- | --- | --- | --- | --- | --- | --- | --- | --- | --- | --- | --- | --- | --- | --- | --- | --- |
| CCCCN1CCC(COC(=O)c2cc(Cl)c(NC)c3c2OCCO3)CC1 | 5.7 µM | > 10 µM | 0.972 µM | 1.3 µM | 0.972 µM | > 10 µM | > 10 µM | 2.02 µM | 0.336 µM | 2.28 µM | > 10 µM | 0.000577 µM | > 10 µM | 0.489 µM | 0.06 µM | > 10 µM | > 10 µM | 0.671 µM | 0.008 µM | 0.066 µM | Ki [21]: 0.823 µM; Ki [22]: > 10 µM; Ki [23]: > 10 µM; Ki [24]: 0.3 µM; Ki [25]: 0.82 µM; Ki [26]: 0.685 µM; Ki [27]: > 10 µM |
| CCCCN1CCC(COC(=O)c2ccc(N)c(OC)c2)CC1 | > 10 µM | > 10 µM | 4.06 µM | 5.69 µM | > 10 µM | 1.65 µM | > 10 µM | > 10 µM | 6.27 µM | > 10 µM | > 10 µM | 0.000738 µM | 4.41 µM | > 10 µM | 0.211 µM | > 10 µM | > 10 µM | > 10 µM | 0.148 µM | 2.86 µM | Ki [21]: 1.1 µM; Ki [22]: > 10 µM; Ki [23]: 4.23 µM; Ki [24]: > 10 µM; Ki [25]: > 10 µM; Ki [26]: > 10 µM; Ki [27]: > 10 µM |
